Reference: ChEMBL document CHEMBL1828618, “Synthesis and biological activity of novel tiliroside derivants” (Eur J Med Chem, 2011)

System: HepG2
Test: Increase in glucose consumption in insulin-resistant human HepG2 cells after 24 hrs
Format: functional, cell-based
Conditions: HepG2, 24 h
Method in brief: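 HepG2 grown in high-glucose DMEM with 10% FBS, then plated 24 h. Made insulin-resistant with 10^-7 M insulin for 36 h in serum-free, phenol red-free high-glucose DMEM. Washed, then exposed to test agents at several concentrations for 24 h. Medium glucose measured by kit. Consumption gain expressed as % over the insulin-resistant model group. EC50 derived.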

SMILES | EC50 [µM]
O=C(/C=C/c1ccc(Cl)c(Cl)c1)COc1c(-c2ccc(O)cc2)oc2cc(O)cc(O)c2c1=O | 2.59
O=C(/C=C/c1ccc(O)cc1)COc1c(-c2ccc(O)cc2)oc2cc(O)cc(O)c2c1=O | 0.368
CCCCOc1ccc(/C=C/C(=O)COc2c(-c3ccc(O)cc3)oc3cc(O)cc(O)c3c2=O)cc1 | > 20
O=C(/C=C/c1ccc(Cl)cc1)COc1c(-c2ccc(O)cc2)oc2cc(O)cc(O)c2c1=O | 1.07
CC(C)(C)c1ccc(/C=C/C(=O)COc2c(-c3ccc(O)cc3)oc3cc(O)cc(O)c3c2=O)cc1 | 0.013
O=C(/C=C/c1ccc(O)cc1)OC[C@H]1O[C@@H](Oc2c(-c3ccc(O)cc3)oc3cc(O)cc(O)c3c2=O)[C@H](O)[C@@H](O)[C@@H]1O [TILIROSIDE] | 0.155
N#Cc1ccc(/C=C/C(=O)COc2c(-c3ccc(O)cc3)oc3cc(O)cc(O)c3c2=O)cc1 | 0.003
CCCCCCCCOc1ccc(/C=C/C(=O)COc2c(-c3ccc(O)cc3)oc3cc(O)cc(O)c3c2=O)cc1 | > 20
COc1ccc(/C=C/C(=O)COc2c(-c3ccc(O)cc3)oc3cc(O)cc(O)c3c2=O)cc1 | 0.149
O=C(/C=C/c1ccc(F)cc1)COc1c(-c2ccc(O)cc2)oc2cc(O)cc(O)c2c1=O | 0.669
COc1ccc(/C=C/C(=O)COc2c(-c3ccc(O)cc3)oc3cc(O)cc(O)c3c2=O)cc1O | 5.07
Cc1ccc(/C=C/C(=O)COc2c(-c3ccc(O)cc3)oc3cc(O)cc(O)c3c2=O)cc1 | 0.01

Next, values leading:

EC50 [µM] | SMILES
0.393 | O=C(/C=C/c1ccc(Br)cc1)COc1c(-c2ccc(O)cc2)oc2cc(O)cc(O)c2c1=O
> 20 | COc1ccc(/C=C/C(=O)COc2c(-c3ccc(O)cc3)oc3cc(O)cc(O)c3c2=O)cc1Br
> 20 | CSc1ccc(/C=C/C(=O)COc2c(-c3ccc(O)cc3)oc3cc(O)cc(O)c3c2=O)cc1
0.27 | CN(C)C(=N)NC(=N)N [METFORMIN]
> 20 | COc1cc(/C=C/C(=O)COc2c(-c3ccc(O)cc3)oc3cc(O)cc(O)c3c2=O)ccc1OCc1ccccc1
> 20 | O=C(/C=C/c1ccc(C(F)(F)F)cc1)COc1c(-c2ccc(O)cc2)oc2cc(O)cc(O)c2c1=O
0.658 | O=C(/C=C/c1ccc(OCc2ccccc2)cc1)COc1c(-c2ccc(O)cc2)oc2cc(O)cc(O)c2c1=O
6.19 | COc1cc(/C=C/C(=O)COc2c(-c3ccc(O)cc3)oc3cc(O)cc(O)c3c2=O)ccc1O
0.015 | CC(C)c1ccc(/C=C/C(=O)COc2c(-c3ccc(O)cc3)oc3cc(O)cc(O)c3c2=O)cc1
0.473 | O=C(/C=C/c1ccccc1)COc1c(-c2ccc(O)cc2)oc2cc(O)cc(O)c2c1=O
3.56 | O=C(/C=C/c1ccc(O)c(Cl)c1)COc1c(-c2ccc(O)cc2)oc2cc(O)cc(O)c2c1=O
> 20 | CCCCCCOc1ccc(/C=C/C(=O)COc2c(-c3ccc(O)cc3)oc3cc(O)cc(O)c3c2=O)cc1
0.042 | CCOc1ccc(/C=C/C(=O)COc2c(-c3ccc(O)cc3)oc3cc(O)cc(O)c3c2=O)cc1

System: HepG2
Test: Induction of ACC phosphorylation in human HepG2 cells after 2 hrs by Western blot analysis
Format: cell-based
Conditions: not given
Method in brief: (§1)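 HepG2 in 12-well plates exposed to increasing doses for 2 h. Lysed on ice in RIPA buffer (pH 7.2) with phosphatase and protease inhibitors. Run on 7.5% SDS-PAGE and blotted to PVDF. Blocked 1 h in 5% BSA, primary antibodies overnight at 4 °C, secondary 1 h at room temperature. Chemiluminescent detection. Means ± SE of 3 independent experiments.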

SMILES | Activity
N#Cc1ccc(/C=C/C(=O)COc2c(-c3ccc(O)cc3)oc3cc(O)cc(O)c3c2=O)cc1 | Dose-dependent effect

Target: AMP-activated protein kinase, AMPK (Homo sapiens) (UniProt P54646+O43741+P54619+Q9UGJ0+Q9Y478+Q13131+Q9UGI9)
Test: Induction of AMPK phosphorylation in human HepG2 cells after 2 hrs by Western blot analysis
Format: cell-based
Conditions: not given
Method in brief: as §1

Activity | SMILES
Dose-dependent effect | N#Cc1ccc(/C=C/C(=O)COc2c(-c3ccc(O)cc3)oc3cc(O)cc(O)c3c2=O)cc1

Target: not listed separately
Test: Inhibition of dephosphorylated glycogen phosphorylase
Conditions: not given

IC50 [µM] | SMILES
9.7 | O=c1c(O)c(-c2ccc(O)c(O)c2)oc2cc(O)c(O)c(O)c12 [QUERCETAGETIN]
11.6 | O=c1cc(-c2ccc(O)c(O)c2)oc2cc(O)c(O)c(O)c12 [6-HYDROXYLUTEOLIN]
15.7 | O=c1cc(-c2ccc(O)c(O)c2)oc2c(O)c(O)cc(O)c12 [HYPOLAETIN]
